Assay outcomes: PubChem, several laboratories
CHOP inh – blocks CHOP induction under ER stress; CHO-K1 CHOP-promoter luciferase, tunicamycin-induced, 15-18 h; inhibition, % at 10 µM; 3.8% of 220,000 active; AID 2732;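 active means compounds that reduced the stress-induced luciferase reporter signal by more than about 70% of percent inhibition, limit read from the data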;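 further: 0% = tunicamycin plus vehicle and 100% = wells without tunicamycin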
UPR CHOP act – apoptotic UPR (CHOP) activation; 0.34% of 330,000 active; activation, % at 10 µM; CHO-CHOP luciferase reporter, luminescence; percent of tunicamycin response over DMSO baseline;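 active means at 10 µM dose, activation of 40% or more, normalized to positive control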;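 further: 100% = tunicamycin at 10 µg/mL and 0% = DMSO alone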
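assay system = CHO CHOP reporter cells | amount = 500 CHO-CHOP cells per well | buffer or medium = F12 with 10% FBS | incubation = 16-18 h cell attachment, then 6 h compound exposure, 37 °C | detection = luminescence read with Steady-Glo | read-out = percent activation relative to tunicamycin control | controls = tunicamycin high control, DMSO low control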
XBP1 UPR activ – adaptive UPR (XBP1) activation; 0.33% of 330,000 active; activation, % at 20 µM; CHO-XBP1 luciferase reporter, IRE1-XBP1 UPR activation, luminescence; percent of tunicamycin response, DMSO as zero;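 active means versus positive control, 20 µM dose yields 30% or more activation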;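 further: 100% = tunicamycin at 10 µg/mL and 0% = DMSO only wells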
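Assay system: CHO-XBP1 luciferase reporter cells; Schedule: 6 h treatment, 37 °C; Detection: glow luminescence from Steady-Glo reagent; Benchmarks: high control tunicamycin 10 µg/mL final, low control DMSO vehicle only.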
B2AR ag – human beta-2 adrenergic receptor agonism by FAP. Am2.2-beta2AR cells, FAP receptor internalization, flow cytometry. 0.43% of 340,000 active. P07550. AID 504454. response, % (no concentration beside the values);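 active means response above a set limit, near 3 SD of response in nonfluorescent compounds, cut at about 42% in these data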
VLA-4 inh – inhibition in a human VLA-4 binding assay; P13612; VLA-4 expressing cells, ligand binding flow cytometry; inhibition, % (about 7 µM as worked out from the volumes in the protocol); 0.2% of 330,000 active; AID 2557; in the data active means inhibition above about 50%
Target sequence (P13612 whole entry, looked up): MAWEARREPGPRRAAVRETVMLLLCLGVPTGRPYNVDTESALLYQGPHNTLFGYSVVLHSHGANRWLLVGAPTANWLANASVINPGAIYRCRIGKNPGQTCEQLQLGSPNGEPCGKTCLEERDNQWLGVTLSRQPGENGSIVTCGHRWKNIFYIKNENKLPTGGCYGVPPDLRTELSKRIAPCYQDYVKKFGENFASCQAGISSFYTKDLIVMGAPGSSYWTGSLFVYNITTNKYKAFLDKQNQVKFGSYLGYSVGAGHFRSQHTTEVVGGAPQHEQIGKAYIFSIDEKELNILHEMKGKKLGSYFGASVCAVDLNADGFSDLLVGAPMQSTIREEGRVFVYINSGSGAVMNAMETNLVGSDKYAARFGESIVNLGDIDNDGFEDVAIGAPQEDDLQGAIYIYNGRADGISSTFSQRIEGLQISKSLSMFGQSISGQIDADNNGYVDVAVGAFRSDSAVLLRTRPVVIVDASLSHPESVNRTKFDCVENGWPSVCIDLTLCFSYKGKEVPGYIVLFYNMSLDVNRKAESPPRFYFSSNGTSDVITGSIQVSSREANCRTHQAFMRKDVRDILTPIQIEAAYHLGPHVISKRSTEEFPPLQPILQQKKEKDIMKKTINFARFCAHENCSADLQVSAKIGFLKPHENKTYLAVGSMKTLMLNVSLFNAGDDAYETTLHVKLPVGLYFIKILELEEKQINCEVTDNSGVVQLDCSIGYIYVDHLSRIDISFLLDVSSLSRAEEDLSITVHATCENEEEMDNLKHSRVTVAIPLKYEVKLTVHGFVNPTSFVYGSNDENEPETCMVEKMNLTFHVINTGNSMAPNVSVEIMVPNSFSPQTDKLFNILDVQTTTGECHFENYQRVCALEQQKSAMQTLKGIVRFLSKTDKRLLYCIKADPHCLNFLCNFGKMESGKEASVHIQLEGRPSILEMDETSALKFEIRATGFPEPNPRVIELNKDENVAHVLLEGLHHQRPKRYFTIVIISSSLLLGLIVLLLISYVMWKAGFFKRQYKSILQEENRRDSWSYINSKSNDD
Starred values were filed as active, the others as inactive; . = not tested or not shown; ! = a repeat was not active. Shown is part of a subset that was picked to be rich in hits.

SMILES	CHOP inh	UPR CHOP act	XBP1 UPR activ	B2AR ag	VLA-4 inh
COc1ccccc1C(CNC(=O)c1oc2ccccc2c1C)N1CCCC1 (centres undefined)	.	-1	-5	2	-8
COc1ccccc1NC(=O)Cn1ncc2c1-c1ccccc1OC2	16	0	-1	-4	9
Cc1ccc(C)c(NC(=O)CN(C)C(=O)[C@@H](NC(=O)c2ccc(C(C)(C)C)cc2)C(C)C)c1	83*	-1	-4	-6	3
COc1ccc(N(C)C(=O)C2CCN(S(=O)(=O)c3cccc4nonc34)CC2)c(OC)c1	.	1	-4	0	-1
CCS(=O)(=O)C1=NN2C(=N)/C(=C\c3ccc(OCCOc4cccc(OC)c4)c(OC)c3)C(=O)N=C2S1	.	.	.	25	-1
CN1C(=O)C(C)(C)c2cc(S(=O)(=O)N3CCC(C(=O)Nc4ccc(Cl)cc4)CC3)ccc21	.	-2	0	-8	-72
CSC1=NSC2=NC(=O)/C(=C\c3ccc(OC(=O)c4ccco4)cc3)C(=N)N12	.	6	1	43*	2
C=CCSc1nnc2n(CCc3ccccc3)c(=O)c3c4c(sc3n12)COC(C)(C)C4	71*	1	-3	0	-13
O=C(Cn1c(=O)c2cccn2c2cccnc21)N1CCN(c2ccccc2F)CC1	.	0	-5	-6	-10
CC1(C)CC(=O)C=C(NC2=CC3OC(c4ccccc4)OCC3OC2=O)C1 (centres undefined)	103*	17	-3	11	11
CCc1ccc(CN(C)CC(=O)Nc2ccc3c(c2)CCC3)cc1	92*	-2	1	-2	-18
Cc1ccc(S(=O)(=O)N2CCCCC2)cc1NC(=O)CN1C(=O)CN(C)C1=O	86*	-1	-5	1	0
Cc1nc2scc(C)n2c(=O)c1S(=O)(=O)Nc1ccc(OC(F)(F)F)cc1	.	0	0	2	-6
CCC(=C(c1ccc(OC)cc1)c1ccc(OC)cc1)c1cn(CC(O)CN(CCO)CCO)c2ccccc12 (centres undefined)	76*	1	-2	10	10
CC(C)=CCC/C(C)=C/Cc1c(O)ccc(C(=O)/C=C/c2ccc(O)cc2)c1O	86*	0	5	13	.
CCc1ccc(N2C(=O)CC(N3CCC(C(=O)OC)CC3)C2=O)cc1 (centres undefined)	-1	1	-2	8	2
C/C(Cl)=C/Cn1c(SCc2ccc(Cl)cc2)nc2c1c(=O)[nH]c(=O)n2C	9	.	.	4	.
CN(C)c1ncc(CN2CCC(C(=O)Nc3ccc(-n4cccn4)cc3)CC2)s1	.	1	-3	-3	3
CNc1oc(-c2ccccc2F)nc1S(=O)(=O)c1ccc(C)cc1	.	0	-6	2	-1
Cc1nc(SCC(=O)Nc2ccccc2C(F)(F)F)c(C#N)c(C)c1CC(=O)c1ccc(Br)cc1	88*	-1	33*	.	-3
COc1cc([N+](=O)[O-])cc(/C=N/NC(=O)C(C)Nc2cccc3ccccc23)c1O (centres undefined)	7	1	-4	-3	18
CC(C)CNC(=O)CSc1nnc(-c2ccccn2)n1Cc1ccccc1	71*	-3	-2	-7	-4
O=Nc1c(-c2c(O)[nH]c3cc(Br)ccc23)[nH]c2ccccc12	.	16	-3	43*	-111
S=C1Cc2ccccc2C(c2ccc(Cl)cc2)N1 (centres undefined)	.	0	-7	-5	5
COc1ccc(C2CC(O)(c3ccccc3)Oc3c(C)ccc(C)c32)cc1 (centres undefined)	98*	4	2	11	19
SMILES	CHOP inh	UPR CHOP act	XBP1 UPR activ	B2AR ag	VLA-4 inh
C#CCOCCOCCOCCNc1nc(N2CCN(C(=O)CCCCCCCCCCNC(=O)[C@H]([C@@H](C)CC)n3cc(CCCCCN)nn3)CC2)nc(N2CCN(C(=O)CCCCCCCCCCNC(=O)[C@@H]([C@H](C)CC)n3cc(CCCCCN)nn3)CC2)n1	.	9	32*	.	-13
CCOc1ccc(Oc2cc(NC(=O)c3ccco3)cc([N+](=O)[O-])c2)cc1	87*	.	.	-2	-1
CCc1cccc2c(C(=O)COC(=O)c3ccc([N+](=O)[O-])s3)c[nH]c12	73*	0	5	6	6
CCCNC(C)C(=O)Nc1c(C)csc1C(=O)OC (centres undefined)	.	0	-10	13	35
CCCCCn1c(N2CCN(c3cccc(Cl)c3)CC2)nc2c1c(=O)[nH]c(=O)n2C	87*	-2	14	17	-8
CN(C)CCOC(=O)CCCCCCCCC(=O)OCCN(C)C	18	2	-1	-3	5
Cc1cc2oc(=O)cc(CN3CCN(Cc4ccccc4)CC3)c2cc1Cl	-15	-1	2	-8	2
CC(Nc1cccc2ccccc12)C(=O)N/N=C/c1ccc([N+](=O)[O-])cc1 (centres undefined)	82*	1	-2	-18	13
NC(=S)c1ccc[n+]([C@@H]2O[C@@H](COP(=O)([O-])OP(=O)(O)OC[C@H]3O[C@@H](n4cnc5c(N)ncnc54)C(OP(=O)(O)O)[C@H]3O)C(O)C2O)c1 (some centres undefined)	-6	.	.	.	.
Cc1cc(C)nc(NNS(=O)(=O)c2c(F)cc(F)cc2Br)n1	.	2	-1	-5	2
CN(Cc1nccn1C)C(=O)c1ccc2nc(Cc3ccccc3F)oc2c1	.	6	2	-5	-11
Cc1ccc(NC(=O)c2csc(-c3ccccc3)c2C)cc1	100*	.	.	-1	.
COc1ccc(-c2cc(=O)oc3c(C)c(OC(C)C(C)=O)ccc23)cc1 (centres undefined)	.	-1	1	3	9
O=C(O)c1ccc(/C=N/NC(=O)c2cc3c(ccc4ccccc43)o2)cc1	.	1	-1	8	-4
O=C(Nc1ccc(Br)cc1)c1cccn1-c1ncc(C(F)(F)F)cc1Cl	95*	0	-3	-14	7
Cc1ccc(C)c(N2CCN(C(=O)CCc3nc(-c4cccc(Cl)c4)no3)CC2)c1	.	7	8	-8	.
O=C1/C(=C/N(C(=O)c2ccco2)c2ccc(Cl)cc2)Sc2ccccc21	88*	.	.	4	-22
Cc1ccc(S(=O)(=O)N(C)CC(=O)Nc2cc(C)ccn2)cc1	.	4	1	-4	4
CCOC(=O)/C(C#N)=C/c1cc2cc(C)c(C)cc2nc1Cl	-4	4	-1	6	-6
O=C(O)c1ccc(N/N=C/c2cc3cc4c(cc3nc2Cl)OCCO4)cc1	11	-5	-5	45*	4
O=S(=O)(c1cnc(Cl)c(Br)c1)N1CCc2ccccc21	-2	-1	-4	56*	18
O=C(O)c1c(Cl)cccc1Cl	.	-1	2	-4	14
O=C(CCNC(=O)c1ccccc1Cl)NCCc1ccc(Cl)cc1	.	2	-5	-1	-4
CCOc1ccccc1N/C=C/C(=O)C(C)(C)C	74*	0	0	-5	-15
CC1Cc2ccccc2N1CC(=O)NC(c1ccccc1)c1ccccc1 (centres undefined)	87*	0	0	1	7
COc1ccc(/C=N/Nc2ccc(C(F)(F)F)cc2[N+](=O)[O-])cc1O	76*	0	0	-16	19
CCCc1ccc(OCc2ccc(C(=O)O)o2)c(OC)c1	3	-8	1	-2	3
CCCCn1c(N)c(N(C(=O)CSc2nncn2-c2ccccc2C)C2CCCC2)c(=O)[nH]c1=O	.	.	.	-7	.
